Source: PubChem (Sanford-Burnham Center for Chemical Genomics)
Apaf-1 act: activators of human Apaf-1 apoptosome; activity change, negative = activation, % at 20 µM; Apaf-1 apoptosome caspase-3 activation, DEVD-Rh110 fluorescence; hits give low values; actives 0.31% (n = 330,000); O14727;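 active = activity change at or below -40% at 20 µM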
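Assay system – biochemical Apaf-1 apoptosome reconstitution · Medium – 20 mM HEPES buffer, pH 7.5, containing CHAPS and BSA · Incubation – 30 min preincubation, 50 min reaction, room temperature · Measured by – Caspase-3-released Rh110 fluorescence, 540 nm emission, 480 nm excitation · Read-out – Caspase-3 cleavage activity downstream of Apaf-1 activation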
Rh110 interf act: counter-screen for Apaf-1 activators: fluorescence interference; 980 tested, under 10 active; fluorescence interference (activity change), % at 20 µM, hits read low; Rh110 fluorescence interference, quenched caspase reaction, Ex480/Em540; AID 504616; shares compounds with Apaf-1 act;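 active = mean activity change at or below -40% when tested at 20 µM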
Apaf-1 act conf2: confirmation of human Apaf-1 activators. activity change, negative = activation, % at 20 µM. actives 5% (n = 980). shares compounds with Apaf-1 act. AID 504617. reconstituted apoptosome caspase-3 activity, DEVD-Rh110 fluorescence; hits give low values;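 active = mean activity change at or below -40%, meaning activation of 40% or more, at 20 µM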
Apaf1 act interf: Apaf-1 activator counter-screen fluorescence artifact; fluorescence interference counterscreen, Apaf-1 activator assay; shares compounds with Apaf-1 act; AID 588592; EC50, µM; 55 tested, under 10 active; call rule not given here
Numbers stand for hits; i = inactive; nt = not tested or not shown. These entries were drawn from the full list.

SMILES | Apaf-1 act | Rh110 interf act | Apaf-1 act conf2 | others
Cc1ccc(/C=N/NC(=O)C(C)NC(=O)c2ccccc2)cc1 (stereo unspecified) | i | nt | nt
CN1CCN(S(=O)(=O)c2cccc(C(=O)Nc3cc(C(F)(F)F)ccc3N3CCCCC3)c2)CC1 | i | nt | nt
C=C(C)C(=O)Nc1cccc(C2=NOC3(C2)C[C@H](C(N)=O)N(C(=O)c2ccccc2)C3)c1 (stereo partly specified) | -64 | i | -59 | Apaf1 act interf=i
O=C(O)c1ccc(NC2=C(N3CCOCC3)C(=O)c3ccccc3C2=O)cc1 | i | nt | nt
CCCCNc1c(-c2ccc(OC)c(SC(C)CC)c2)nc2cc(C)ccn12 (stereo unspecified) | i | nt | nt
CCOc1ccc2nc(N(CCN(C)C)C(=O)c3ccc4c(c3)CCCC4)sc2c1 | i | nt | nt
CCCC(C(=O)NC(C)(C)C)N(Cc1ccc(F)cc1)C(=O)c1snc(C(N)=O)c1N (stereo unspecified) | -108 | i | i
CC(C)(C)c1ccc(/C=C(\C#N)C(=O)Nc2ccccn2)cc1 | -186 | i | i
O=C1CC(=Nc2ccccc2)NN1c1ccccc1 | i | nt | nt
O=C1C=C(O)c2cccc(O)c2C1=O | i | nt | nt
Oc1cccc(/C=N/Nc2cc(N3CCCC3)nc(N3CCCC3)n2)c1 | i | nt | nt
Fc1ccc(CN2CCSCC2)cc1Br | -115 | i | i
COc1cc(C2C(C#N)=C(C)NC3=C2C(=O)c2ccccc23)cc(OC)c1OC (stereo unspecified) | i | nt | nt
CCCCNC1=CC(=O)C(=O)c2ccccc21 | i | nt | nt
COc1ccc2[nH]c3c(=O)n(/N=C/c4ccc(OC)c(CN5CCCC5)c4)c(C)nc3c2c1 | i | nt | nt
C=C(C)C(=O)Nc1cccc(C2=NOC3(C2)C[C@@H](C(N)=O)N(C(=O)CCCCC)C3)c1 (stereo partly specified) | -333 | i | -121 | Apaf1 act interf=i
O=C(O)CCC1c2cc3c4cc2OC2Oc5cc6c(cc51)C(CCC(=O)O)c1cc5c7cc1OC(O6)c1cc6cc(c1)Oc1cc(cc(C(=O)O)c1)Oc1cc8cc(c1)C(Oc1cc(c(cc1C5CCC(=O)O)C3CCC(=O)O)OC(O4)c1cc(cc(c1)Oc1cc(cc(C(=O)O)c1)O8)Oc1cc(cc(C(=O)O)c1)Oc1cc(cc2c1)Oc1cc(cc(C(=O)O)c1)O6)O7 (stereo unspecified) | i | nt | nt
COCCCNC(=O)c1c(N)n(-c2cccc(S(N)(=O)=O)c2)c2nc3ccccc3nc12 | i | nt | nt
FC(F)(F)c1cc(CCN2CCNC[C@@H]2CC2CCCCC2)cc(C(F)(F)F)c1 | i | nt | nt
CC1(C)CC2CC(C)(CN2C(=O)c2cccs2)C1 (stereo unspecified) | -95 | i | i
COc1ccc(S(=O)(=O)N2CCCCCC2)cc1C(=O)N(C)CCOc1ccccc1 | i | nt | nt
Cc1ccc(SC(C)c2nc(-c3ccccc3)no2)cc1 (stereo unspecified) | -247 | i | i
COc1ccc(CCN2C(=O)C3C4CC(C5C(C(=O)NN)=NOC45)C3C2=O)cc1OC (stereo unspecified) | -312 | i | i
COCCNc1nc2nonc2nc1N(C)Cc1cccc2cnccc12 | -346 | i | i
COC(=O)CCC(=O)OC1(C)C(=O)C=C2C=C(C3CC3)N(CCCOC(C)C)C=C2C1=O (stereo unspecified) | i | nt | nt
SMILES | Apaf-1 act | Rh110 interf act | Apaf-1 act conf2 | others
c1ccc2c(C[C@@H]3CNCCN3CCCCC3CCCCC3)cccc2c1 | i | nt | nt
CC(C)N(C(=O)Nc1ccc2nsnc2c1)C(C)C | i | nt | nt
COc1ccc(C2(c3ccc(OC)cc3)NC(=O)N(CC(=O)Nc3ccc(N4CCOCC4)cc3)C2=O)cc1 | i | nt | nt
CCCCCCSc1cc(-c2nc3cnccn3c2NCCCC)ccc1OC | i | nt | nt
COc1ccc(N2C(=O)CC(N(CCc3ccc(OC)c(OC)c3)C(=S)Nc3ccccc3)C2=O)cc1 (stereo unspecified) | -41 | i | i
NCCN1CCN(S(=O)(=O)c2ccc([N+](=O)[O-])cc2)C=C1c1ccc(Cl)cc1 | i | nt | nt
COc1ccc(/C=C2\SC(=S)N(CCC(=O)Nc3ccc(C(=O)O)cc3)C2=O)cc1OC | -364 | i | -133 | Apaf1 act interf=i
CC/C(=C(\c1ccccc1)c1ccc(OCCN(C)C)cc1)c1ccccc1 | i | nt | nt
CCNC(=S)SCCOc1ccc(C)cc1 | -127 | i | i
CCOc1cc(N(CC)CC)ccc1/C=C(/C#N)c1nc2ccccc2[nH]1 | -46 | i | i
COc1ccccc1N=Nc1ccc(O)c2ncccc12 | i | nt | nt
C/C(=C\C(=O)c1ccc(Br)cc1)NCc1ccccc1 | -235 | i | i
CC1CCN(CCc2nc3cc(NC(=O)COc4ccccc4)ccc3n2C)CC1 | i | nt | nt
CC[C@H](C)Cc1cn([C@@H](CCCN=C(NC(=O)OC(C)(C)C)NC(=O)OC(C)(C)C)C(=O)NCCCCCCCCCCC(=O)N2CCN(C(=O)OC(C)(C)C)CC2)nn1 | i | nt | nt
O=C1NC(=S)N/C1=C/c1cc2c(cc1[N+](=O)[O-])OCO2 | i | nt | nt
COc1ccccc1C(CNC(=O)c1cccc(S(=O)(=O)Nc2ccc(C)cc2)c1)N(C)C (stereo unspecified) | i | nt | nt
CCCN(CC(=O)Nc1ccccc1C)C(=O)c1sc2ccccc2c1Cl | i | nt | nt
COc1ccccc1-n1ccnc1SCC(=O)NCc1ccco1 | -146 | i | i
Cc1ccc(-n2nc3ccc(N)cc3n2)cc1Cl | i | nt | nt
O=C(NNC(=S)Nc1ccc(Cl)cc1)c1ccccc1 | -66 | i | i
CN1CCN(c2ccc(NC(=O)c3cc(S(N)(=O)=O)ccc3N3CCOCC3)cc2)CC1 | i | nt | nt
COc1ccc(N2CCN(C(=O)Cc3ccc(OC)c(OC)c3)CC2)cc1 | -535 | i | i
O=C(NCCO)Nc1ccc2nc(-c3ccco3)c(-c3ccco3)nc2c1 | i | nt | nt
Cc1ccc(OCC(=O)N(Cc2nnc(-c3ccccc3Cl)o2)C2CC2)cc1C | i | nt | nt
O=C(O)CCN1C(=O)/C(=C\c2ccc(OCc3ccccc3)c(OCc3ccccc3)c2)SC1=S | -56 | i | -79 | Apaf1 act interf=i
SMILES | Apaf-1 act | Rh110 interf act | Apaf-1 act conf2 | others
CCCCNc1c(-c2ccc(SC(C)CC)cc2)nc2cnccn12 (stereo unspecified) | i | nt | nt
COC(=O)CCC(=O)OC1(C)C(=O)C2=CN(CCN3CCOCC3)C(c3ccc(OC)cc3)=CC2=C(Br)C1=O (stereo unspecified) | i | nt | nt
Nc1c2c(nc3ccccc13)CCCC2 | i | nt | nt
CCOc1cc(NCc2ccccc2)c2ncn(C(C)C)c2c1 | i | nt | nt
CCNC(=O)Oc1ccc[nH]c1=O | i | nt | nt
Cc1ccc2c(C)nc(Nc3nc(CSc4nc5ccccc5[nH]4)cc(=O)[nH]3)nc2c1 | -71 | i | i
